Sampled rows, rich in hits. Any-hit rate of the full collection: about 1.5%.
UBC13 inh – blocks human UBC13 polyubiquitin chain formation. P61088. TR-FRET. inhibition, % at 20 µM. hit rate 0.47% among 330,000. AID 485273; in the data active = inhibition above about 45%, passing the limit was not always enough
Target sequence (P61088 whole entry, looked up): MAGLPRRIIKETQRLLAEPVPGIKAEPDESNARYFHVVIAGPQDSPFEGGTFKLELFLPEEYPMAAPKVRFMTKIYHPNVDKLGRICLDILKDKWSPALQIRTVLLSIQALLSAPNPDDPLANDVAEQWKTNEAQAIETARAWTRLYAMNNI
UCH37 inh – human UCH37 deubiquitinating enzyme inhibition; Q9Y5K5; purified proteasome/UCH37, Ub-AMC cleavage fluorescence; inhibition, % (no concentration beside the values); hit rate 0.33% among 330,000; AID 588478;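 active = mean inhibition over replicate wells above about 20%, limit read from the data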;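 note: 0% = compound-free wells with enzyme and 100% = wells lacking proteasome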
Target sequence (Q9Y5K5 whole entry, looked up): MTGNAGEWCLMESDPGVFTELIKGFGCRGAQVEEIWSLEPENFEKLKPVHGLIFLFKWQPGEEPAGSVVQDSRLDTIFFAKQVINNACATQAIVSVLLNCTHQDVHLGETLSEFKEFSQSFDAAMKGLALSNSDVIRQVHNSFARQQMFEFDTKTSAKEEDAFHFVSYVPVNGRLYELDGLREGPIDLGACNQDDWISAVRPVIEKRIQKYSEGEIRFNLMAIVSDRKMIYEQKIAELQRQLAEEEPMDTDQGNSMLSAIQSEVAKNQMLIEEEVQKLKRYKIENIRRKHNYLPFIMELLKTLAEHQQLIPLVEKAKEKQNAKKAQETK
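Material: human UCH37 enzyme supplied as purified proteasome complex / Amount: 0.15 nM proteasome as dispensed / Buffer or medium: pH 7.4 Tris-HCl (50 mM) with ovalbumin, ATP-MgCl2, DTT / Times: preincubation 30 min, reaction 25 min, room temperature / Technique: AMC fluorescence from Ub-AMC cleavage, excitation 355 nm, emission 460 nm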
Apaf-1 inh – blocks human Apaf-1 apoptosome activity | reconstituted apoptosome caspase-3 activity, DEVD-Rh110 fluorescence | inhibition, % at 20 µM | hit rate 0.71% among 330,000; active = inhibition of at least 40% at 20 µM;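 note: plate controls were DMSO wells for no effect and DEVD-CHO caspase inhibitor wells for full effect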
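Medium: Hepes buffer, pH 7.5 / System: biochemical Apaf-1 apoptosome reconstitution / Measured by: Rh110 fluorescence, excitation 480 nm, emission 540 nm / Times: compound with Apaf-1, dATP, procaspase-3 30 min, then 50 min reaction, room temperature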
PREPL inh – inhibits the human prolyl oligopeptidase-like enzyme. inhibition, % at 5.96 µM. hit rate 0.68% among 320,000. recombinant PREPL, fluorescence polarization activity-based probe. Q4J6C6; in the data active = inhibition above about 43%;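 note: 0% = enzyme with DMSO and 100% = wells lacking enzyme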
Apaf-1 inh conf – confirmation of Apaf-1 inhibitors; shares compounds with Apaf-1 inh; reconstituted apoptosome, caspase-3 DEVD-Rh110 fluorescence; inhibition, % at 20 µM; hit rate 25% among 1,800; AID 504614;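 active = mean inhibition of at least 40% at 20 µM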;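 note: plate controls were DMSO wells for no effect and DEVD-CHO caspase inhibitor control wells for full effect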
Rh110 quench – counter-screen for Apaf-1 inhibitors: fluorescence interference | shares compounds with Apaf-1 inh | Rh110 fluorescence interference, quenched caspase reaction | activation (fluorescence interference), % at 20 µM | 1,800 tested, under 10 active | AID 504615;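 active = signal rise of 40% or more at 20 µM, treated as a fluorescence artifact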
Fluor interf inh – counter-screen for Apaf-1 inhibitors: fluorescence interference, dose response | IC50, µM | 460 tested, under 10 active | fluorescence interference counterscreen, Apaf-1 assay format | AID 588538 | shares compounds with Apaf-1 inh; call rule not given here
* = called active by the depositor; i = inactive; ? = inconclusive; · = no result given.

SMILES	UBC13 inh	UCH37 inh	Apaf-1 inh	PREPL inh	Apaf-1 inh conf	Rh110 quench	others
C=CCN1C=C2C(=O)C(C)(OC(=O)CCC(=O)OC)C(=O)C=C2C=C1C1CC1 (stereo not drawn)	-32	5	43*	20	53*	2	Fluor interf inh=>100
Cc1ccc(C(=O)NN=C(CC(C)C)c2ccccc2)cc1	·	5	·	·	·	·
Br/C(C=NN1CCN(Cc2ccccc2)CC1)=C\c1ccccc1	·	2	·	·	·	·
O=C1C(=O)N(CCN2CCOCC2)C(c2ccccc2)/C1=C(\O)c1ccc2c(c1)OCCO2 (stereo not drawn)	-23	7	50*	-2	1	5
COCC(=O)NN=Cc1ccccc1OC/C=C/c1ccccc1	·	2	·	·	·	·
O=C(c1ccc(Cn2c(=O)[nH]c3ccccc3c2=O)cc1)N1CCN(c2ccc(Cl)cc2)CC1	-8	1	41*	-101	14	4
COC(=O)c1ccc(COc2ccc(C=NO)cc2OC)o1	·	3	·	·	·	·
COC/C=C/C1=CC2=CC(=O)C(C)(OC(=O)c3cnc4ccccc4n3)C(=O)C2=CN1Cc1ccccc1 (stereo not drawn)	-76	4	32	-2	·	·
S=c1[nH]c2cc(Cl)c3cccnc3c2o1	-5	·	46*	-8	26	1
CN(C)CCCNC(=O)C[C@H]1C[C@H](C(=O)N2CCCCC2)[C@@]2(CCc3ccccc3)c3[nH]c4cc(-c5ccco5)ccc4c3CCN2C1=O	·	-3	72*	·	28	11
CCc1ccc2nc(NC(=O)CSCc3c(C)noc3C)sc2c1	-6	1	46*	6	29	5
NC(=O)C1CCN(C2=C(NS(=O)(=O)c3ccc(Br)cc3)C(=O)c3ccccc3C2=O)CC1	-118	21*	66*	18	48*	14	Fluor interf inh=>100
CN(C)CCCNC(=O)C[C@H]1C[C@H](C(=O)N2CCCCC2)[C@@]2(C)c3[nH]c4cc(-c5ccco5)ccc4c3CCN2C1=O	·	-13	42*	·	5	1
O=C(c1ccccc1)c1ccc(OCC(O)CNC2CCCc3ccccc32)cc1 (stereo not drawn)	25	4	52*	-18	20	10
CCCCNc1c(-c2ccc(SC3CCCCC3)cc2)nc2cnccn12	?	-171	42*	16	33	26
CCCCn1c(NC(=O)c2ccccc2Cl)c(C#N)c2nc3ccccc3nc21	-23	-92	93*	38	59*	-1	Fluor interf inh=>100
O=C(CCC1CCCCC1)NCCN1C2=NC[C@@H](Cc3ccccc3)N2C[C@H]1Cc1ccc(O)cc1	15	0	45*	-59	14	16
COc1cccc(C=NNC(=S)NCc2ccco2)c1OC	·	0	·	·	·	·
CCCCC(CC)CN1C(=O)/C(=C/c2ccncc2)SC1=S (stereo not drawn)	-13	1	42*	10	17	10
CCCCc1c(C)nn(-c2nnc3c4ccccc4n(CC)c3n2)c1C	-18	-3	47*	5	23	10
CCOc1cc(C=NNC(N)=S)cc(Br)c1OCc1ccccc1C	·	5	·	·	·	·
O=C(CNC(=O)c1ccc2c(c1)OCO2)NN=Cc1cc(Br)ccc1O	·	3	·	·	·	·
O=c1[nH]c(CN2CCc3ccccc3C2)nc2ccccc12	43	-5	65*	8	14	0
Cc1ccccc1OCCn1cc(C(=S)N2CCCC2)c2ccccc21	10	5	23	42	·	·
CN1CCN(C2=C(NS(=O)(=O)c3cccs3)C(=O)c3ccccc3C2=O)CC1	-96	9	31	0	·	·
SMILES	UBC13 inh	UCH37 inh	Apaf-1 inh	PREPL inh	Apaf-1 inh conf	Rh110 quench	others
CCCCNC(=O)C(C)N(CCN(C)C)C(=O)CCCN1C(=O)NC(c2ccc([N+](=O)[O-])cc2)C(C(=O)OCc2ccccc2)=C1C (stereo not drawn)	·	1	45*	·	14	8
COc1cc2c(cc1OC)C1=C(C#N)CCC(=O)N1CC2	-4	5	50*	2	6	5
CCc1ccc(N2C(=O)C(Cl)=C(Nc3ccc(C(=O)N4CCCC4)cc3)C2=O)cc1	-54	5	41*	15	7	10
COc1ccccc1N(/N=C1\Sc2ccccc2C1=O)C(C)=O	-28	·	83*	18	73*	4	Fluor interf inh=>100
CCCCCCCCCCCC(=O)NN=Cc1ccco1	·	4	·	·	·	·
COc1ccccc1OCC(=O)NCC1CCCN(C(=O)c2ccccc2SC)C1 (stereo not drawn)	3	5	51*	0	10	-1
C=CCn1c(N)c(C(=O)NCC2CCCO2)c2nc3ccccc3nc21 (stereo not drawn)	-15	i	78*	5	11	-187
Cc1ccc(C=NNC(=O)c2ccc(Cn3cc([N+](=O)[O-])cn3)o2)cc1	·	3	·	·	·	·
Cc1cc(C)c2[nH]c(O)c(N=NC(=O)c3cc4c(s3)CCCC4)c2c1	-11	4	13	18	·	·
Cn1c(C(=O)NCCN2CCCCCC2)cc2c(=O)n(C)c3ccccc3c21	40	-6	43*	-3	19	8
COc1ccc(O[C@H]2C=C[C@@H](c3ccccc3)O[C@@H]2COC(=O)CCC(C)=NOC[C@@H](O)COCc2ccco2)cc1	·	2	·	·	·	·
COc1ccc2c(c1)Cc1sc(NC(=O)c3ccco3)nc1-2	-50	-1	85*	13	56*	5	Fluor interf inh=>100
Cn1c(=O)c2cc(NCc3ccccc3)nnc2n(C)c1=O	-56	0	94*	36	7	0
COc1ccc(/C=C2/C(=O)N(c3ccccc3)N=C2C)cc1OC	-34	·	96*	·	13	6
O=C(C(=O)N1CCCCCC1)c1c[nH]c2ccccc12	-3	6	-12	·	·	·
O=C(c1ccc2ccccc2c1)C1CCCN(C(=O)c2cccnc2)C1 (stereo not drawn)	0	-19	4	·	·	·
O=C1CCN(Cc2ccccc2)C=C1c1ccc(Cl)cc1	13	1	47*	7	5	4
Cc1ccc(NC(=S)c2nc3ccccc3[nH]2)c(C)c1	-22	-1	-1	1	·	·
Cc1ccc(NC(=O)C2Cc3ccccc3OC2=NO)cc1C (stereo not drawn)	·	3	·	·	·	·
N#CC1=C(N)Oc2n[nH]c(-c3ccccc3)c2C1c1ccsc1 (stereo not drawn)	-3	0	9	1	·	·
Cc1c(N2C(=O)CSC2=NN=Cc2ccc(Cl)cc2)c(=O)n(-c2ccccc2)n1C	·	1	·	·	·	·
O=C(Cc1ccc(Br)c2ccccc12)NN=Cc1ccccn1	·	2	·	·	·	·
Cc1cccc(NC(=S)NCc2ccc3c(c2)cc(C)n3C)c1C	10	0	66*	22	16	5
Cc1ccnc(NC(=O)c2cc(-c3ccc(Cl)s3)nc3ccccc23)c1	?	-54	14	5	·	·
S=c1[nH]nc(-c2ccccc2)n1N=Cc1ccc(Cl)cc1	·	8	·	·	·	·

Screens from PubChem BioAssay.
